From ChEMBL document CHEMBL1131568, “Intensely potent doxorubicin analogues: structure-activity relationship” (J Med Chem, 1998) come the findings set out here.

The subject of assay [1] is CHO. Kind of assay: Compound was tested for the drug concentration that inhibited cell growth by 50% compared to un treated control cultures of CHO /DOX cell line. The class given is functional, cell-based. Conditions: Cricetulus griseus. In a few lines: (§1)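 Exponentially growing cells, seeded at 1.5×10^4 cells/mL in McCoy's 5A with 10% FCS, exposed to drug over 2×10^-5 to 2×10^-12 M for 6 days at 37 °C. Cells fixed in 10% formaldehyde, stained with 0.1% crystal violet, and counted by inverted phase-contrast microscopy. IC50 taken from dose-response curves of surviving fraction versus untreated controls; mean of duplicates.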

Assay [2] can be described thus: Compound was tested for the drug concentration that inhibited cell growth by 50% compared to un treated control cultures of CA 755 cells(murine carcinoma 755 cells). The class given is functional, Mus musculus. In outline:
as §1

The species named for assay [3] is Mus musculus. Briefly: Compound was tested for the drug concentration that inhibited cell growth by 50% compared to un treated control cultures of Panc 02 cells. It is filed as functional, cell-based. The following applies: Panc02. In outline: as §1
In assay [4] the test system is CHO. Kind of assay: Drug concentration that inhibit cell growth by 50% compared to un treated control cultures of CHO cells (for 6 days at 37 degree Centigrade). The following applies: Cricetulus griseus, 144 h. It is filed as functional, cell-based. In outline: as §1
The species named for assay [5] is Mus musculus. Briefly: Compound was tested for the drug concentration that inhibited cell growth by 50% compared to untreated control cultures of Panc 02 cells. The class given is functional, cell-based. Conditions: Panc02. In outline:
as §1

Assay [6] is described as follows: Compound was tested for the drug concentration that inhibited cell growth by 50% compared to untreated control cultures of CA 755 cells(murine carcinoma 755 cells). It is filed as functional. The following applies: Mus musculus. In outline: as §1

As to `COc1cccc2c1C(=O)c1c(O)c3c(c(O)c1C2=O)CC(O)(C(=O)CO)CC3OC1CC(NCCC(C)(C)C(OC(C)=O)OC(C)=O)C(O)C(C)O1` (stereo not given), the IC50 turned out to be 290 nM in assay [1], 90 nM in assay [2], 95 nM in assay [3] and 120 nM in assay [4].

For the compound `COc1cccc2c1C(=O)c1c(O)c3c(c(O)c1C2=O)CC(O)(C(=O)CO)CC3OC1CC(NCCCOCCC(OC(C)=O)OC(C)=O)C(O)C(C)O1` (stereo not given), the IC50 in assay [1] was found to be 210 nM; in assay [2] it was 90 nM; in assay [3], 80 nM; in assay [4] it was 100 nM.

For `COc1cccc2c1C(=O)c1c(O)c3c(c(O)c1C2=O)CC(O)(C(=O)CO)CC3OC1CC(NCCCCCC(OC(C)=O)OC(C)=O)C(O)C(C)O1` (stereo not given), the 50% inhibitory concentration (IC50) in assay [1] was found to be 13 nM; in assay [2], 3.1 nM; in assay [3] it was 14 nM; in assay [4], 26 nM.

Consider `COc1cccc2c1C(=O)c1c(O)c3c(c(O)c1C2=O)CC(O)(C(=O)CO)CC3OC1CC(N(C)CCCCC(OC(C)=O)OC(C)=O)C(O)C(C)O1` (stereo not given), for which the IC50 in assay [1] turned out to be 185 nM; in assay [2], 130 nM; in assay [3] it was 140 nM; in assay [4], 65 nM.

In the case of `COc1cccc2c1C(=O)c1c(O)c3c(c(O)c1C2=O)CC(O)(C(=O)CO)CC3OC1CC(NCCOCCC(OC(C)=O)OC(C)=O)C(O)C(C)O1` (stereo not given), the IC50 in assay [1] was determined as 96 nM; in assay [3], 60 nM; in assay [4] it was 55 nM.

As for `COc1cccc2c1C(=O)c1c(O)c3c(c(O)c1C2=O)CC(O)(C(=O)CO)CC3OC1CC(NCCCCCCCC(OC(C)=O)OC(C)=O)C(O)C(C)O1` (stereo not given), the concentration for half-maximal inhibition (IC50) was 170 nM in assay [1], 14 nM in assay [2], 110 nM in assay [3] and 250 nM in assay [4].

On to `CCCCCNC1CC(OC2CC(O)(C(=O)CO)Cc3c(O)c4c(c(O)c32)C(=O)c2c(OC)cccc2C4=O)OC(C)C1O` (stereo not given), for which the IC50 was 33 nM in assay [2] and 100 nM in assay [3].

Consider `COc1cccc2c1C(=O)c1c(O)c3c(c(O)c1C2=O)CC(O)(C(=O)CO)CC3OC1CC(NCCCC(=O)O)C(O)C(C)O1` (stereo not given), for which the IC50 in assay [1] was found to be 950 nM; in assay [2] it was 150 nM; in assay [3], 240 nM; in assay [4] it was 203 nM.

Take `COc1cccc2c1C(=O)c1c(O)c3c(c(O)c1C2=O)CC(O)(C(=O)CO)CC3OC1CC(NCCCCCOC(C)=O)C(O)C(C)O1` (stereo not given): the concentration for half-maximal inhibition (IC50) turned out to be 350 nM in assay [1], 140 nM in assay [2], 67 nM in assay [3] and 83 nM in assay [4].

As for `COc1cccc2c1C(=O)c1c(O)c3c(c(O)c1C2=O)C[C@@](O)(C(=O)CO)C[C@@H]3O[C@H]1C[C@H](N)[C@H](O)[C@H](C)O1` [DOXORUBICIN], the IC50 in assay [5] was found to be 65 nM; in assay [6], 14 nM.

As usually defined, the IC50 is the concentration that gives 50% inhibition.
